The source made the active and inactive calls.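 How the source made its calls: active means cell kill with TRAIL plus compound beats the two separate kills summed, at every dose, and climbs with dose; inactive means the rest.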
Tested on: 184B5 cells, TRAIL potentiation, ATPlite cytotoxicity, 24 h
Experiment: TRAIL co-treatment toxicity in normal 184B5 cells, confirmation, counter-screen for TRAIL sensitizer project, 184B5 normal mammary epithelial cells (AID 1745)
Conditions: stronger effect = higher value
Outline: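 System: Normal (non-cancer) 184B5 cells. Also added: TRAIL at 1000 ng/mL final. Doses: compound at final concentrations from 1.25 to 5 µM. Times: compound 4 h then TRAIL 24 h, 37 °C. Signal: ATPLite luminescence.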

[1] = compound alone cytotoxicity, at 5 µM
[2] = compound plus TRAIL, at 1.25 µM

SMILES	cytotoxicity with TRAIL (at 5 µM)	cytotoxicity [1] [%]	cytotoxicity (compound alone, at 1.25 µM) [%]	cytotoxicity (compound alone, at 2.5 µM) [%]	cytotoxicity with TRAIL [2] [%]	cytotoxicity with TRAIL (compound plus TRAIL, at 2.5 µM) [%]
CCSc1nc(-c2ccccc2)nc(C(Cl)Cl)n1	25% (inactive)	11	10	11	21	22
CSc1nc(-c2ccccc2)nc(C(Cl)Cl)n1	32% (inactive)	22	19	22	28	28
CSc1nc(-c2ccc(C)cc2)nc(C(Cl)Cl)n1	41% (inactive)	9	2	6	35	39

Source: PubChem BioAssay AID1745 (Sanford-Burnham Center for Chemical Genomics, 2009)
